Laboratory results reported in paper PMC8680456 (Advanced therapeutics, 2021).

Columns and labels:
[1] = tested on: cholesterol-laden macrophages; experiment: PA colocalization with cholesterol; assay type: cell-based; details: 32 μM LXR or PA epitope equivalents, 24 hours
ABCA1 = ABCA1 and CD68 immunofluorescence in aortic roots; assay type: in vivo; details: LDLR KO mice, eight weeks of twice weekly injections, versus PBS control, n≥6
How it was run: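 LDLR KO male and female mice, obtained at 4 weeks, fed high-fat diet 14 weeks, then given tail-vein injections twice weekly for 8 weeks under isoflurane; PBS controls. Perfused with PBS and 2% paraformaldehyde; aortic roots sectioned. Blocked in TBST (0.1% Triton) with 10% horse serum 1 h RT; anti-CD68 (1:500) and anti-ABCA1 (1:1000) overnight 4 °C. Fluorescence pixel intensity quantified; two-factor ANOVA, Dunnett's vs PBS, n≥6.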

RIP3 = experiment: Liver toxicity by RIP3 expression; details: mouse, in vivo
[2] = Cleavage of niche-responsive LXR PAs; assay type: physicochemical; details: 1 mM PA, 37 °C
How it was run: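 Linker-bearing PAs at 1 mM in PBS. ROS-linked: 250 μM H2O2 + 50 μM CuSO4. NDEC-linked: 10 mM TCEP. SPDP-linked: 10 mM TCEP or 10 mM DTT. PBS-only controls. Incubated at 37 °C, 5% CO2; sampled at 24 h, 4 and 7 days; stored −20 °C. LC-MS: C18 UPLC column at 40 °C, electrospray 4.7 kV, capillary 350 °C, 150–2000 m/z, 120,000 resolution.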

In the case of `O=C(O)Cc1cccc(OCCCN(Cc2cccc(C(F)(F)F)c2Cl)CC(c2ccccc2)c2ccccc2)c1` [LXR, GW3965], the “confocal microscopy observation of cholesterol-laden macrophages” value [1] is reported as “appeared to be undergoing cell death”, the “ABCA1 expression relative to number of CD68+ macrophages” value (ABCA1) is reported as “significant increase in ABCA1 expression” and the “liver toxicity by RIP3 expression” value (RIP3) is reported as “Liver toxicity was observed”.
In the case of “C16-VVAAEE-PEG4-K-PPPPP-K(Mtt) [ROS-LXR PA]”, the “PA cleavage after 1 week” value ([2]; 250 μM H2O2 + 50 μM CuSO4 in PBS, 1 week, LC-MS) is reported as “completely cleaved”.
In the case of “C16-VVAAEE-PEG4-NDEC-K(LXR) [NDEC-LXR PA]”, the “PA cleavage by day 4” value ([2]; 10 mM TCEP in PBS, day 4, LC-MS) is reported as “complete cleavage”.
